# Measurements: ChEMBL document CHEMBL1122142, “Synthesis and antiinflammatory activity of hexahydrothiopyrano[4,3-c]pyrazoles and related analogues” (J Med Chem, 1982)
# Legend:
# Cavia porcellus [1] = assay: Tested in delayed hypersensitivity skin reaction (DHSR) after subcutaneous administration, activity reported as percent inhibition of erythema/induration of lesion; 8/11; type: functional
# Procedure, shortened: (§1)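 Male Hartley guinea pigs were sensitized with Mycobacterium tuberculosis in Freund's incomplete adjuvant, injected into each hind footpad and subcutaneously at the neck. After 3 weeks, 1.2 μg PPD was given intradermally. Compound in sesame oil was given sc, 3 animals per group, 30 min before and 5 h after PPD; screening dose 50 mg/kg.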
# Mus musculus [2] = assay: Inhibition of Mouse Active Arthus reaction following 150 mg/Kg i.p.; 41-60% inhibition.; type: functional; conditions: Mus musculus, ip
# Cavia porcellus [3] = assay: Tested in delayed hypersensitivity skin reaction (DHSR) after subcutaneous administration, activity reported as percent inhibition of erythema/induration of lesion; 2/0; type: functional
# Mus musculus [4] = assay: Mouse active Arthus (MAA) reaction activity was determined for an ip dose of 150 mg/kg in mouse; 31-40%; type: functional; conditions: route intraperitoneal
# Cavia porcellus [5] = assay: The compound was evaluated for the delayed hypersensitivity skin reaction (DHSR) activity after subcutaneous administration; 12/21
# Mus musculus [6] = assay: The compound was evaluated for the mouse active Arthus (MAA) reaction activity for an ip dose of 150 mg/kg in mouse; 31-40%; type: functional; conditions: route intraperitoneal
# Procedure, shortened: (§2)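 CD-1 mice were sensitized ip with a 1:1 Freund's complete adjuvant emulsion containing BSA in saline, 5 weeks before challenge. Compound was suspended in 1% Na CMC in pyrogen-free saline and given as one ip or oral dose 1 h before skin challenge with BSA. Screening doses were 150 mg/kg ip and 300 mg/kg po, with some at 75 or 50 mg/kg ip. Lesions were excised 3.5 h after challenge and weighed against controls.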
# Cavia porcellus [7] = assay: The compound was evaluated for the delayed hypersensitivity skin reaction (DHSR) activity after subcutaneous administration; 15/21
# Mus musculus [8] = assay: Mouse active Arthus (MAA) reaction activity was determined for an peroral dose of 300 mg/kg in mouse; type: functional; conditions: route oral
# Cavia porcellus [9] = assay: The compound was evaluated for the delayed hypersensitivity skin reaction (DHSR) activity after subcutaneous administration; 11/33
# Cavia porcellus [10] = assay: Tested in delayed hypersensitivity skin reaction (DHSR) after subcutaneous administration, activity reported as percent inhibition of erythema/induration of lesion; 10/0; type: functional
# Cavia porcellus [11] = assay: Tested in delayed hypersensitivity skin reaction (DHSR) after subcutaneous administration, activity reported as percent inhibition of erythema/induration of lesion; 9/24; type: functional; procedure, shortened: as §1
# Mus musculus [12] = assay: The compound was evaluated for the mouse active Arthus (MAA) reaction activity for an ip dose of 150 mg/kg in mouse; type: functional; conditions: route intraperitoneal; procedure, shortened: as §2
# Cavia porcellus [13] = assay: Tested in delayed hypersensitivity skin reaction (DHSR) after subcutaneous administration, activity reported as percent inhibition of erythema/induration of lesion; 13/4; type: functional
# Mus musculus [14] = assay: The compound was evaluated for the mouse active Arthus (MAA) reaction activity expressed as inhibitory dose after oral administration; type: functional; conditions: read-out: ID50 (the source's name); procedure, shortened: as §2
# Cavia porcellus [15] = assay: Tested in delayed hypersensitivity skin reaction (DHSR) after subcutaneous administration, activity reported as percent inhibition of erythema/induration of lesion; 4/22; type: functional; procedure, shortened: as §1
# Mus musculus [16] = assay: Inhibition of Mouse active Arthus (MAA) reaction activity was determined for an ip dose of 150 mg/kg in mouse; 21-30%; type: functional; conditions: route intraperitoneal
# Cavia porcellus [17] = assay: The compound was evaluated for the delayed hypersensitivity skin reaction (DHSR) activity after subcutaneous administration; 1/0
# Cavia porcellus [18] = assay: Tested in delayed hypersensitivity skin reaction (DHSR) after subcutaneous administration, activity reported as percent inhibition of erythema/induration of lesion; 3/10; type: functional; procedure, shortened: as §1
# Mus musculus [19] = assay: Inhibition of Mouse active Arthus (MAA) reaction activity was determined for peroral dose of 300 mg/kg in mouse; 21-30%; type: functional; conditions: route oral
# Cavia porcellus [20] = assay: Tested in delayed hypersensitivity skin reaction (DHSR) after subcutaneous administration, activity reported as percent inhibition of erythema/induration of lesion; 18/50; type: functional
# [21] = Acute toxicity as LD50 value was determined in mice administered intraperitoneally; type: organism-based; conditions: mouse, in vivo, ip
# [22] = Acute toxicity as LD50 value was determined in mice administered orally; type: organism-based; conditions: mouse, in vivo, po
# Mus musculus [23] = assay: The compound was evaluated for the mouse active Arthus (MAA) reaction activity expressed as inhibitory dose after ip administration; type: functional; conditions: read-out: ID50 (the source's name); procedure, shortened: as §2
# Mus musculus [24] = species: Mus musculus; assay: The compound was evaluated for the mouse active Arthus (MAA) reaction activity expressed as inhibitory dose.; type: functional; conditions: read-out: ID50 (the source's name); procedure, shortened: as §2
# Mus musculus [25] = assay: Mouse active Arthus (MAA) reaction activity was determined for an ip dose of 150 mg/kg in mouse; type: functional; conditions: route intraperitoneal
# [26] = Therapeutic ratio was determined for intraperitoneal administration; type: ADME; conditions: ip; read-out: TR
# [27] = Therapeutic ratio was determined for peroral administration; conditions: po; read-out: TR
# Cavia porcellus [28] = assay: Tested in delayed hypersensitivity skin reaction (DHSR) after subcutaneous administration, activity reported as percent inhibition of erythema/induration of lesion; 8/21; type: functional; procedure, shortened: as §1
# Cavia porcellus [29] = assay: Tested in delayed hypersensitivity skin reaction (DHSR) after subcutaneous administration, activity reported as percent inhibition of erythema/induration of lesion; 17/49; type: functional
smiles,measurement,setting,value
CCCN1N=C2/C(=C/c3cccc(C(F)(F)F)c3)CS(=O)(=O)CC2C1c1cccc(C(F)(F)F)c1 (stereo not drawn),Activity,Cavia porcellus [1],8
same,inhibition in vivo at 150 mg/kg,Mus musculus [2],41%
CSc1ccc(/C=C2\CSCC3C2=NN(C(C)=O)C3c2ccc(SC)cc2)cc1 (stereo not drawn),Activity,Cavia porcellus [3],2
same,inhibition in vivo at 150 mg/kg,Mus musculus [4],31%
CCCN1N=C2/C(=C/c3cccc(C(F)(F)F)c3)CSCC2C1c1cccc(C(F)(F)F)c1 (stereo not drawn),inhibition in vivo at 150 mg/kg,Mus musculus [4],31%
same,Activity,Cavia porcellus [5],12
CCCn1nc(-c2ccc(C)cc2)c2c1/C(=C/c1ccc(C)cc1)CSC2,inhibition in vivo at 150 mg/kg,Mus musculus [6],31%
same,Activity,Cavia porcellus [7],15
CCCN1N=C2/C(=C/c3ccc(C)cc3)CSCC2C1c1ccc(C)cc1 (stereo not drawn),inhibition in vivo at 300 mg/kg,Mus musculus [8],< 20%
same,inhibition in vivo at 150 mg/kg,Mus musculus [4],31%
same,Activity,Cavia porcellus [9],11
Cc1ccc(/C=C2\CS(=O)(=O)CC3C2=NN(CCc2ccccc2)C3c2ccc(C)cc2)cc1 (stereo not drawn),Activity,Cavia porcellus [10],10
CC(=O)N1N=C2/C(=C/c3cccnc3)CSCC2C1c1cccnc1 (stereo not drawn),Activity,Cavia porcellus [11],9
same,inhibition in vivo at 150 mg/kg,Mus musculus [12],< 20%
CC(C)(C)c1ccc(/C=C2\CS(=O)(=O)CC3C2=NN(CCc2ccccc2)C3c2ccc(C(C)(C)C)cc2)cc1 (stereo not drawn),Activity,Cavia porcellus [13],13
same,ED50,Mus musculus [14],> 600 mg/kg
CC(C)N1N=C2/C(=C/c3cccc(C(F)(F)F)c3)CS(=O)(=O)CC2C1c1cccc(C(F)(F)F)c1 (stereo not drawn),Activity,Cavia porcellus [15],4
same,inhibition in vivo at 150 mg/kg,Mus musculus [4],31%
CCCN1N=C2/C(=C/c3ccccc3)CSCC2C1c1ccccc1 (stereo not drawn),inhibition in vivo at 150 mg/kg,Mus musculus [16],21%
same,Activity,Cavia porcellus [17],1
CCCN1N=C2/C(=C/c3ccccc3)CS(=O)(=O)CC2C1c1ccccc1 (stereo not drawn),Activity,Cavia porcellus [18],3
same,inhibition in vivo at 300 mg/kg,Mus musculus [19],21%
same,inhibition in vivo at 150 mg/kg,Mus musculus [2],41%
COc1ccc(/C=C2\CS(=O)(=O)CC3C2=NN(CCCN2CCN(C)CC2)C3c2ccc(OC)cc2)cc1.O=C(O)/C=C\C(=O)O (stereo not drawn),Activity,Cavia porcellus [20],18
same,LD50,[21],280 mg/kg
same,LD50,[22],> 1200 mg/kg
same,ED50,Mus musculus [23],30 mg/kg
same,ED50,Mus musculus [14],234 mg/kg
same,ED50,Mus musculus [24],30 mg/kg
same,inhibition in vivo at 300 mg/kg,Mus musculus [19],21%
same,inhibition in vivo at 150 mg/kg,Mus musculus [25],> 60%
same,selectivity ratio,[26],9.6
same,selectivity ratio,[27],> 5.1
CC(=O)N1N=C2/C(=C/c3ccccc3)CS(=O)(=O)CC2C1c1ccccc1 (stereo not drawn),Activity,Cavia porcellus [28],8
same,inhibition in vivo at 150 mg/kg,Mus musculus [2],41%
CCCN1N=C2/C(=C/c3ccc(OC)cc3)CS(=O)(=O)CC2C1c1ccc(OC)cc1 (stereo not drawn),Activity,Cavia porcellus [29],17
same,inhibition in vivo at 300 mg/kg,Mus musculus [8],< 20%
same,inhibition in vivo at 150 mg/kg,Mus musculus [4],31%
